The source of these data is ChEMBL document CHEMBL1143389, “Synthesis, structure and antibacterial activity of new 2-(1-(2-(substituted-phenyl)-5-methyloxazol-4-yl)-3-(2-substitued-phenyl)-4,5-dihydro-1H-pyrazol-5-yl)-7-substitued-1,2,3,4-tetrahydroisoquinoline derivatives” (Bioorg Med Chem, 2009).

In general, IC50 refers to the concentration needed to halve the response being measured. In general, MIC refers to the lowest concentration found to suppress growth. Read a high MIC as a need for much substance.

The target of one test is DNA gyrase (Staphylococcus aureus, UniProt P0A0K8+P20831). Kind of test: Inhibition of Staphylococcus aureus DNA gyrase. It is filed as protein-complex assay.
Sequence of DNA gyrase (P0A0K8 whole entry): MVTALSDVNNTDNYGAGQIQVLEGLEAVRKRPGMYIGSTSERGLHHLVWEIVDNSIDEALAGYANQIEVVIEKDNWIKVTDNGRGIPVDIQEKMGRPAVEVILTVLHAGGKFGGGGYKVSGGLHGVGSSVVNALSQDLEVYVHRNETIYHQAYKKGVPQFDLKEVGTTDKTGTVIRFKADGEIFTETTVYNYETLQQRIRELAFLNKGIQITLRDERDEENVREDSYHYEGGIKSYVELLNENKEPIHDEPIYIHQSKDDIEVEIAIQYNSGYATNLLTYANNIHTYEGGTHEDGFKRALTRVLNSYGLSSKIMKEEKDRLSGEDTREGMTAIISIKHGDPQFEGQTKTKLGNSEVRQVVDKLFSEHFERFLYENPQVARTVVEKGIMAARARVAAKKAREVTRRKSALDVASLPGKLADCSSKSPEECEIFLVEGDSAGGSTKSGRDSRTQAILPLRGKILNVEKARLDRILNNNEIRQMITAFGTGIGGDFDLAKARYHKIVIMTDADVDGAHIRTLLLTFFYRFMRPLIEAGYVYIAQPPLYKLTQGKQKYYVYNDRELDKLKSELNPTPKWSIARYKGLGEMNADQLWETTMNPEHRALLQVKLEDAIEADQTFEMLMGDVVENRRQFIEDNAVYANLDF
Sequence of DNA gyrase (P20831 whole entry): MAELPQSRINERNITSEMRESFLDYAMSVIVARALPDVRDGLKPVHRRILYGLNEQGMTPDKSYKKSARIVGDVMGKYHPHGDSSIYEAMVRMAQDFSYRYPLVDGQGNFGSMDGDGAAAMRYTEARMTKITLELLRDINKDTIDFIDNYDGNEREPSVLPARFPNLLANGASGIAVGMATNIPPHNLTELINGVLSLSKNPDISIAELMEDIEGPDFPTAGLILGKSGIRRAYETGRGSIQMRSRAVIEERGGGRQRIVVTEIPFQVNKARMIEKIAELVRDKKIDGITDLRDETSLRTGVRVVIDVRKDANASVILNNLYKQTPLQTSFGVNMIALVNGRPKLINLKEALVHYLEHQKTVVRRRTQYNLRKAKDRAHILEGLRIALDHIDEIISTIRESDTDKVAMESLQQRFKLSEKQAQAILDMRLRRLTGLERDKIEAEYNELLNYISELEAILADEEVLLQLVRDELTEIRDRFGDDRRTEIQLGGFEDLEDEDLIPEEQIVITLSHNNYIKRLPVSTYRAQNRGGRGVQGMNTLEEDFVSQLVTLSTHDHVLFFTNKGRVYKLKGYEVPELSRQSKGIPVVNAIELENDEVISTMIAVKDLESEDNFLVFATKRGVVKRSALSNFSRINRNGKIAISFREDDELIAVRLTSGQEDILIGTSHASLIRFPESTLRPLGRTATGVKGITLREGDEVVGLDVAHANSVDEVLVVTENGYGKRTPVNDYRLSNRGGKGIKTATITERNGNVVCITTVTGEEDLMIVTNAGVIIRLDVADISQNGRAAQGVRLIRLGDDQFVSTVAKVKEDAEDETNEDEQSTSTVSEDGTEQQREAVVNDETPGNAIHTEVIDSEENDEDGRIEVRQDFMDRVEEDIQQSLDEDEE
The next test concerns Staphylococcus aureus. The experiment in a line: Antimicrobial activity against Staphylococcus aureus ATCC 6538 after 24 hrs by MTT assay. As to conditions: ATCC 6538, 24 h. On the technique in general: Formazan colour is commonly taken as a measure of viable cells.
A further test deals with Escherichia coli. The experiment in a line: Antimicrobial activity against Escherichia coli after 24 hrs by MTT assay.
Another test relates to Pseudomonas fluorescens. The experiment in a line: Antimicrobial activity against Pseudomonas fluorescens ATCC 13525 after 24 hrs by MTT assay. Conditions: ATCC 13525, 24 h.
Another test has as its system Bacillus subtilis. The experiment in a line: Antimicrobial activity against Bacillus subtilis ATCC 6633 after 24 hrs by MTT assay. It is filed as functional. Conditions: ATCC 6633, 24 h. A digest of the protocol:
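Mueller-Hinton medium (casein hydrolysate, soluble starch, beef extract). Compounds were serially diluted in DMSO in medium, with an inoculum of about 10⁵ cfu/mL, and incubated at 37 °C for 24 h. MIC was read visually. MTT (2 mg/mL in PBS, pH 7.4) was then added for 4–5 h at room temperature. Dye was extracted with isopropanol containing 5% 1 mol/L HCl for 12 h, and OD was read at 550 nm.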

Test [1] is described as follows: Inhibition of Bacillus subtilis DNA gyrase. A digest of the protocol: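 Gyrase purified from B. subtilis cells at 0–4 °C. Cells were lysed with lysozyme in HEPES-KOH pH 8.0/sucrose/Mg acetate/DTT/PMSF for 2.5 h, then treated with KCl–Brij. The cleared lysate at 0.2 M KCl went onto a column, eluted with ATP–Mg acetate–KCl, then high KCl, then urea, and was dialyzed to 0.05 M KCl. The read-out was DNA supercoiling activity.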

≈ marks a conversion by molar mass, not a printed value.

On to `C=Cc1ccccc1-c1nc(N2N=C(c3ccccc3F)CC2N2CCc3ccccc3C2)c(C)o1` (stereo unspecified) [TETRAPHENYLPHOSPHONIUM_CHLORIDE], for which the half-inhibitory concentration (IC50) was greater than 261000 nM at DNA gyrase and greater than 125 µg/mL in test [1]. Moreover, the minimum inhibitory concentration (MIC) against Staphylococcus aureus, with Escherichia coli, against Pseudomonas fluorescens and with Bacillus subtilis was 50 µg/mL (≈ 104 µM) each time.
`Cc1oc(-c2ccc(F)cc2F)nc1N1N=C(c2ccc(-c3ccco3)cc2)CC1N1CCc2ccccc2C1` (stereo unspecified): the values for the 50% inhibitory concentration (IC50) (against DNA gyrase; in test [1]) were 233 nM and 0.25 µg/mL (≈ 0.466 µM), respectively. Moreover, the minimal inhibitory concentration (MIC) in the test on Staphylococcus aureus is 1.56 µg/mL (≈ 2.91 µM); in the test with Escherichia coli, greater than 50 µg/mL; with Pseudomonas fluorescens, 25 µg/mL (≈ 46.6 µM); against Bacillus subtilis it was 0.39 µg/mL (≈ 0.727 µM).
As to `COc1ccc2c(c1)CN(C1CC(c3ccc(Cl)cc3Cl)=NN1c1nc(-c3ccc(F)cc3F)oc1C)CC2` (stereo unspecified), the IC50 against DNA gyrase was 878 nM; in test [1], 0.25 µg/mL (≈ 0.439 µM). In addition, the MIC was 1.56 µg/mL (≈ 2.74 µM) in the test with Staphylococcus aureus, 50 µg/mL (≈ 87.8 µM) in the test on Escherichia coli, 50 µg/mL (≈ 87.8 µM) in the test with Pseudomonas fluorescens and 0.78 µg/mL (≈ 1.37 µM) against Bacillus subtilis.
As for `Cc1oc(-c2ccccc2F)nc1N1N=C(c2ccc(Cl)cc2Cl)CC1N1CCc2ccccc2C1` (stereo unspecified), the half-maximal inhibitory concentration (IC50) against DNA gyrase was 10500 nM; in test [1], 1 µg/mL (≈ 1.92 µM). Also, the minimum inhibitory concentration (MIC) against Staphylococcus aureus was 3.12 µg/mL (≈ 5.99 µM); against Escherichia coli, 50 µg/mL (≈ 95.9 µM); against Pseudomonas fluorescens it was greater than 50 µg/mL; with Bacillus subtilis it was 3.12 µg/mL (≈ 5.99 µM).
On to `Cc1oc(-c2ccc(F)cc2F)nc1N1N=C(c2ccc(Cl)cc2Cl)CC1N1CCc2ccccc2C1` (stereo unspecified), for which the IC50 at DNA gyrase was 927 nM; in test [1], 0.25 µg/mL (≈ 0.463 µM). Further, the MIC is 1.56 µg/mL (≈ 2.9 µM) in the test with Staphylococcus aureus, greater than 50 µg/mL in the test on Escherichia coli, greater than 50 µg/mL against Pseudomonas fluorescens and 1.56 µg/mL (≈ 2.9 µM) in the test with Bacillus subtilis.
As to `COc1ccc2c(c1)CN(C1CC(c3ccc(-c4ccco4)cc3)=NN1c1nc(-c3ccc(F)cc3F)oc1C)CC2` (stereo unspecified), the figures for the IC50 (against DNA gyrase; in test [1]) were 441 nM and 0.125 µg/mL (≈ 0.221 µM), respectively. In addition, the minimum inhibitory concentration (MIC) with Staphylococcus aureus was determined as 0.78 µg/mL (≈ 1.38 µM); in the test with Escherichia coli, 25 µg/mL (≈ 44.1 µM); in the test with Pseudomonas fluorescens it was 50 µg/mL (≈ 88.2 µM); in the test with Bacillus subtilis, 0.78 µg/mL (≈ 1.38 µM).
